{"source": "ChEMBL document CHEMBL3046951", "about": "“Volatile constituents from the leaves of Callicarpa japonica Thunb. and their antibacterial activities” (2004)", "type_in_all_cases": "functional", "key": {"[1]": {"system": "Escherichia coli", "assay": "Antimicrobial activity against Escherichia coli O157:H7 ATCC 43894 assessed as growth inhibition rate at 107.52 mg/l after 72 hr by spectrophotometry", "details": "O157:H7 ATCC 43894, 72 h, read-out: GI"}, "[2]": {"system": "Bacillus cereus", "assay": "Antimicrobial activity against Bacillus cereus ATCC 11778 assessed as growth inhibition rate at 43 mg/l after 72 hr by spectrophotometry", "details": "ATCC 11778, 72 h, read-out: GI", "method_in_brief": "(§1)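 Pure volatile compounds (purity >95%; one at 90%) were tested against B. cereus ATCC 11778. The strain was grown at 30 °C in nutrient broth for 24 h, then subcultured for 18 h. Optical density was read in a Bioscreen C every 24 h for 72 h, with 10% Tween 80 as the control.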"}, "[3]": {"system": "Listeria monocytogenes", "assay": "Antimicrobial activity against Listeria monocytogenes ATCC 19111 assessed as growth inhibition rate at 43 mg/l after 72 hr by spectrophotometry", "details": "ATCC 19111, 72 h, read-out: GI", "method_in_brief": "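L. monocytogenes was grown at 30 °C in tryptic soy broth, subcultured for 18 h, and exposed to pure volatile compounds (>95% purity). Growth was followed by Bioscreen C optical density every 24 h for 72 h against a 10% Tween 80 control.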"}, "[4]": {"system": "Salmonella typhimurium", "assay": "Antimicrobial activity against Salmonella enterica subsp. enterica serovar Typhimurium ATCC 14028 assessed as growth inhibition rate at 61.12 mg/l after 72 hr by spectrophotometry", "details": "ATCC 14028, 72 h, read-out: GI"}, "[5]": {"system": "Escherichia coli", "assay": "Antimicrobial activity against Escherichia coli O157:H7 ATCC 43894 assessed as growth inhibition rate at 21.52 mg/l after 72 hr by spectrophotometry", "details": "O157:H7 ATCC 43894, 72 h, read-out: GI"}, "[6]": {"system": "Escherichia coli", "assay": "Antimicrobial activity against Escherichia coli O157:H7 ATCC 43894 assessed as growth inhibition rate at 247 mg/l after 72 hr by spectrophotometry", "details": "O157:H7 ATCC 43894, 72 h, read-out: GI"}, "[7]": {"system": "Bacillus cereus", "assay": "Antimicrobial activity against Bacillus cereus ATCC 11778 assessed as growth inhibition rate at 247 mg/l after 72 hr by spectrophotometry", "details": "ATCC 11778, 72 h, read-out: GI", "method_in_brief": "as §1"}, "[8]": {"system": "Bacillus cereus", "assay": "Antimicrobial activity against Bacillus cereus ATCC 11778 assessed as growth inhibition rate at 215.04 mg/l after 72 hr by spectrophotometry", "details": "ATCC 11778, 72 h, read-out: GI", "method_in_brief": "as §1"}, "[9]": {"system": "Vibrio parahaemolyticus", "assay": "Antimicrobial activity against Vibrio parahaemolyticus ATCC 33844 assessed as growth inhibition rate at 6.12 mg/l after 72 hr by spectrophotometry", "details": "ATCC 33844, 72 h, read-out: GI"}, "[10]": {"system": "Salmonella typhimurium", "assay": "Antimicrobial activity against Salmonella enterica subsp. enterica serovar Typhimurium ATCC 14028 assessed as growth inhibition rate at 247 mg/l after 72 hr by spectrophotometry", "details": "ATCC 14028, 72 h, read-out: GI", "method_in_brief": "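Salmonella Typhimurium ATCC 14028 grown in nutrient broth at 30 °C, precultured 24 h, then subcultured 1:100 for 18 h before testing. Single volatile compounds (>95% pure) were added. OD was read every 24 h over 72 h in a Bioscreen C, with 10% Tween 80 as the comparison control.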"}, "[11]": {"system": "Vibrio parahaemolyticus", "assay": "Antimicrobial activity against Vibrio parahaemolyticus ATCC 33844 assessed as growth inhibition rate at 215.04 mg/l after 72 hr by spectrophotometry", "details": "ATCC 33844, 72 h, read-out: GI"}}}
{"compound": "CCC/C=C/C=O", "values": [{"measurement": "inhibition of growth at 107.52 µg/mL", "setting": "[1]", "result": 89.9, "unit": "%"}, {"measurement": "inhibition of growth at 43 µg/mL", "setting": "[2]", "result": 91.8, "unit": "%"}, {"measurement": "inhibition of growth at 43 µg/mL", "setting": "[3]", "result": 45.3, "unit": "%"}, {"measurement": "inhibition of growth at 61.12 µg/mL", "setting": "[4]", "result": 98.5, "unit": "%"}, {"measurement": "inhibition of growth at 21.52 µg/mL", "setting": "[5]", "result": 8.2, "unit": "%"}, {"measurement": "inhibition of growth at 247 µg/mL", "setting": "[6]", "result": 99.9, "unit": "%"}, {"measurement": "inhibition of growth at 247 µg/mL", "setting": "[7]", "result": 98.8, "unit": "%"}, {"measurement": "inhibition of growth at 215.04 µg/mL", "setting": "[8]", "result": 100, "unit": "%"}, {"measurement": "inhibition of growth at 6.12 µg/mL", "setting": "[9]", "result": 84.7, "unit": "%"}, {"measurement": "inhibition of growth at 247 µg/mL", "setting": "[10]", "result": 98.7, "unit": "%"}, {"measurement": "inhibition of growth at 215.04 µg/mL", "setting": "[11]", "result": 99.8, "unit": "%"}]}
